Test results reported in ChEMBL document CHEMBL2177004, “Synthesis and SAR of b-annulated 1,4-dihydropyridines define cardiomyogenic compounds as novel inhibitors of TGFβ signaling” (J Med Chem, 2012).
Calls of active or inactive are those of the source. No cut-off for these calls is given here.

Tests used:
[1] = target: T1, Activin receptor type-1B (Homo sapiens) (UniProt P36896); conditions: 2.5 uM
T1 sequence (whole entry): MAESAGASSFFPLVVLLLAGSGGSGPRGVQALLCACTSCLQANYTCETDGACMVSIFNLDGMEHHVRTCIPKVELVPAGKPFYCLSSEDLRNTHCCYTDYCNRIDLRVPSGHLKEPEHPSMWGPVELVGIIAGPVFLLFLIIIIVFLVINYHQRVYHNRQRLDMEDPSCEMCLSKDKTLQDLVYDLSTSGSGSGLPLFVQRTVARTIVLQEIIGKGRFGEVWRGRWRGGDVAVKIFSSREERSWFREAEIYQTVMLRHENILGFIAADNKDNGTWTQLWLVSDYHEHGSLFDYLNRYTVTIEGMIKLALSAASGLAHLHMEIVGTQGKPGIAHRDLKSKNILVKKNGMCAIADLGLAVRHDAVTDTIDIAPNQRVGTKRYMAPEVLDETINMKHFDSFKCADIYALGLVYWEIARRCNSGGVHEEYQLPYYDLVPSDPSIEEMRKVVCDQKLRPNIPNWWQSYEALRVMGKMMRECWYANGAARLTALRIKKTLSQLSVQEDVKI

[2] = target: T2, Activin receptor type-1C (Homo sapiens) (UniProt Q8NER5); conditions: 2.5 uM
T2 sequence (whole entry): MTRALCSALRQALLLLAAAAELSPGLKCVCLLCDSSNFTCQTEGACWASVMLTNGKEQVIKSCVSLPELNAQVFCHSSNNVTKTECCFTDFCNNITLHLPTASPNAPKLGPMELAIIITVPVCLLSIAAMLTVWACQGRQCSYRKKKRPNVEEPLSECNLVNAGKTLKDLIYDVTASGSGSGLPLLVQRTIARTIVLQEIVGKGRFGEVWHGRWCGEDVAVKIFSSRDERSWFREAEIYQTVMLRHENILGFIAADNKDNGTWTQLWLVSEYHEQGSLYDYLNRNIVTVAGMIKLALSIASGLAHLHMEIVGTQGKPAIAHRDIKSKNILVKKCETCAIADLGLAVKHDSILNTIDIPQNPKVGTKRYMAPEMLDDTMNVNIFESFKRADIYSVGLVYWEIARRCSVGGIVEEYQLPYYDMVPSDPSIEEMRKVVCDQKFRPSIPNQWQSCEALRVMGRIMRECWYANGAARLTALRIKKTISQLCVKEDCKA

TGF-beta receptor type-2 = TGF-beta receptor type-2 (Homo sapiens, UniProt P37173); test: Inhibition of TGBR2 signaling in human HEK293T cells assessed as inhibition of SMAD activation after 2 to 22 hrs by dual Luciferase Assay; format: cell-based, HEK-293T
HEK-293T = test: Inhibition of Activin receptor signaling in activin A-stimulated human HEK293T cells assessed as inhibition of SMAD activation at 2.5 uM after 2 to 22 hrs by dual Luciferase Assay; format: cell-based
Procedure, shortened: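 HEK-293T cells bulk co-transfected with an SBE-4–firefly luciferase reporter and a TK-driven Renilla plasmid for normalization, in DMEM with 2% FBS. After 12–14 h, cells were replated at 25,000/well in DMEM with 1% FBS and rested 2 h. Compound was then added with Activin A (10 ng/mL) for 20–22 h. Dual luciferase read-out was compared with DMSO, run in triplicate, with ≥2 independent experiments.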

[3] = Inhibition of calcium transients in mouse HL-1 cells after 10 mins using Fluo-4 by fluorescene assay; format: functional
Procedure, shortened: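 HL-1 murine atrial cells plated at 25,000/well on gelatin (0.02%)/fibronectin (5 μg/mL) in Claycomb medium with 10% FBS and 0.1 mM norepinephrine. Loaded with Hoechst 33342 and Fluo-4 for 30 min at 37 °C, then 30 min at room temperature. Washed with Tyrode's (pH 7.4); compound in Tyrode's 10 min at room temperature. 10 s videos at 33 frames/s; kinetic parameters from image analysis.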

CGR8 [4] = test: Promotion of cardiogenesis in mouse CGR8 cells carrying Myh6-GFP compound treated at 2.5 uM on days 3 to 5 measured on day 10 post differentiation by GFP reporter assay; format: functional, cell-based
Procedure, shortened: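 CGR8 mESCs carrying a Myh6 (α-MHC)-GFP reporter seeded in LIF-free high-glucose DMEM with 10% FBS to differentiate. Compound given on days 3–5; α-MHC-GFP fluorescence quantified by high-content imaging on day 10. Data normalized at lower concentrations.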

J1 (Mus musculus) = test: Inhibition of mesoderm formation in mouse J1 cells carrying brachyury/T-GFP compound treated on day 1 measured on day 4 of differentiation by flow cytometry
CGR8 [5] = test: Promotion of cardiogenesis in mouse CGR8 cells carrying Myh6-GFP compound treated at 5 uM on days 3 to 5 measured on day 10 post differentiation by GFP reporter assay; format: functional, cell-based
Procedure, shortened: (§1)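 Differentiation used CGR8 mESCs carrying a Myh6 (α-MHC)-GFP reporter, seeded in LIF-free high-glucose DMEM with 10% FBS. Compound was given on days 3–5 of differentiation. α-MHC-GFP fluorescence was quantified by high-content imaging on day 10, and data were normalized.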

CGR8 [6] = test: Inhibition of cardiogenesis in mouse CGR8 cells carrying Myh6-GFP compound treated at high concentration on days 3 to 5 measured on day 10 post differentiation by GFP reporter assay; format: functional, cell-based
Procedure, shortened: as §1

CGR8 [7] = test: Promotion of cardiogenesis in mouse CGR8 cells carrying Myh6-GFP compound treated at 1 to 5 uM on days 3 to 5 measured on day 10 post differentiation by GFP reporter assay; format: functional, cell-based
Procedure, shortened: as §1

TGF-beta receptor type-2, sequence (P37173 whole entry): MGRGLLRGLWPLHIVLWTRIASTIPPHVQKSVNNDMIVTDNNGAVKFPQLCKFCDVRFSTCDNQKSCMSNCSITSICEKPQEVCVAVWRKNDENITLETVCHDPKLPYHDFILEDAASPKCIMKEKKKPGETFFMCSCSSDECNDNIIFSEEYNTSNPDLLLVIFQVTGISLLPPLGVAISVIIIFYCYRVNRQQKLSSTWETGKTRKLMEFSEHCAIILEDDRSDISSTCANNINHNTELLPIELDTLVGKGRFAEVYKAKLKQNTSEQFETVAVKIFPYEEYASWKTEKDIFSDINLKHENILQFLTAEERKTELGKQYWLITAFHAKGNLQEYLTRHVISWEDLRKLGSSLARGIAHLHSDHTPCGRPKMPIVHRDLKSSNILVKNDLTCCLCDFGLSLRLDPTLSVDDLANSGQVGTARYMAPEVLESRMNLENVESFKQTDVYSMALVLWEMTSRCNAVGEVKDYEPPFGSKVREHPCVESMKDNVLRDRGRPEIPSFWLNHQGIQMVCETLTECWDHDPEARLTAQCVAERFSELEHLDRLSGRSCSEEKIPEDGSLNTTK

Compound | inhibition (HEK-293T) [%] | inhibition (INH) [3] [%] | inhibition (J1 (Mus musculus)) | further results
NC(=O)c1ccc(-c2nc(-c3ccccn3)c(-c3ccc4c(c3)OCO4)[nH]2)cc1 |  |  |  | inhibition [1]: 99%; inhibition [2]: 99%
CCOC(=O)C1=C(C)NC2=C(C(=O)CC(C)(C)C2)C1c1ccc(-c2ccccc2)cc1 (racemic) [listing 1 of 2 here] |  |  |  | IC50 (TGF-beta receptor type-2): 850 nM
CCOC(=O)C1=C(C)NC2=C(C(=O)CC(C)(C)C2)C1c1ccc(-c2ccccc2)cc1 (racemic) [listing 2 of 2 here] | 51 |  |  | 
COC(=O)C1=C(C)NC2=C(C(=O)CC(C)(C)C2)C1c1cccc(-c2ccc3[nH]ccc3c2)c1 (racemic) | 24 |  |  | 
CCCC1CC(=O)C2=C(C1)NC(C)=C(C(=O)OC)C2c1ccc(-c2ccccc2)cc1 (single isomer, unassigned; (+)) [listing 1 of 2 here] |  | 58 |  | 
CCCC1CC(=O)C2=C(C1)NC(C)=C(C(=O)OC)C2c1ccc(-c2ccccc2)cc1 (single isomer, unassigned; (+)) [listing 2 of 2 here] |  |  | Active | Activity (CGR8 [4]): Active
COC(=O)C1=C(C)NC2=C(C(=O)CC(C)(C)C2)C1c1cccc(-c2ccc3[nH]ccc3c2)c1 (single isomer, unassigned; (+)) | 55 |  | Active | 
CCCC1CC(=O)C2=C(C1)NC(C)=C(C(=O)OC)C2c1ccc(-c2ccccc2)cc1 (single isomer, unassigned; (-)) [listing 1 of 2 here] |  | 85 |  | 
CCCC1CC(=O)C2=C(C1)NC(C)=C(C(=O)OC)C2c1ccc(-c2ccccc2)cc1 (single isomer, unassigned; (-)) [listing 2 of 2 here] |  |  | Active | Activity (CGR8 [4]): inactive
COC(=O)C1=C(C)NC2=C(C(=O)CC(C)(C)C2)C1c1cccc(-c2ccc3[nH]ccc3c2)c1 (single isomer, unassigned; (-)) | 68 |  |  | 
CCOC(=O)C1=C(C)NC2=C(C(=O)CC(C)(C)C2)C1c1ccc(-c2ccccc2)cc1 (stereo in doubt; (+)1) [listing 1 of 2 here] |  | 44 |  | IC50 (TGF-beta receptor type-2): 460 nM
CCOC(=O)C1=C(C)NC2=C(C(=O)CC(C)(C)C2)C1c1ccc(-c2ccccc2)cc1 (stereo in doubt; (+)1) [listing 2 of 2 here] | 49 |  | Active | Activity (CGR8 [5]): Active; inhibition (CGR8 [6]): Dose-dependent effect; Activity (CGR8 [7]): Active
CCOC(=O)C1=C(C)NC2=C(C(=O)CC(C)(C)C2)C1c1ccc(-c2ccccc2)cc1 (stereo in doubt; (-)1) [listing 1 of 2 here] |  | 87 |  | IC50 (TGF-beta receptor type-2): 6900 nM
CCOC(=O)C1=C(C)NC2=C(C(=O)CC(C)(C)C2)C1c1ccc(-c2ccccc2)cc1 (stereo in doubt; (-)1) [listing 2 of 2 here] | 41 |  | Active | Activity (CGR8 [7]): Active
COC(=O)C1=C(C)NC(C)=C(C(=O)OC)C1c1ccccc1[N+](=O)[O-] [NIFEDIPINE] |  | 66 |  | 
